Measurements taken from ChEMBL document CHEMBL1145138, “Design and synthesis of 4-azaindoles as inhibitors of p38 MAP kinase” (J Med Chem, 2003).

What was measured:
[1] = molecular target: Mitogen-activated protein kinase 14 (Homo sapiens, UniProt Q16539); assay: In vitro inhibitory concentration against Mitogen-activated protein kinase p38 alpha
[2] = molecular target: Mitogen-activated protein kinase 14 (Rattus norvegicus) (UniProt P70618); assay: In vivo percent inhibition of LPS stimulated TNF alpha synthesis in rat at a concentration of 30 mg/kg; type: functional, organism-based; set-up: dose 30 mg/kg
Chain of Mitogen-activated protein kinase 14 (Rattus norvegicus) (P70618 whole entry): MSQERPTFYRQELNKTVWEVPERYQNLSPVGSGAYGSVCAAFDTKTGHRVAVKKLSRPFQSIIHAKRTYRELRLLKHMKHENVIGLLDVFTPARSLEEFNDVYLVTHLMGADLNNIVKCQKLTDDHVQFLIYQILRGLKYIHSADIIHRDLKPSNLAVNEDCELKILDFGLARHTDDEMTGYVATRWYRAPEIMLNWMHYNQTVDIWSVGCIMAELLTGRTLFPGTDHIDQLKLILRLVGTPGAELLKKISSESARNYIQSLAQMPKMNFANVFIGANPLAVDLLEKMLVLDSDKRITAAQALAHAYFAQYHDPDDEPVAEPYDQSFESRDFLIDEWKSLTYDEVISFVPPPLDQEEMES
Summary of the method: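 Female Wistar/Han rats, 8 per group, were dosed orally at −30 min with compound in CMC vehicle (0.9% NaCl, 0.5% Na-CMC, 0.4% polysorbate 80, 0.9% benzyl alcohol) or with vehicle alone. LPS 50 μg/kg was given ip at 0 h. At 1.5 h, blood was taken by cardiocentesis after CO₂ euthanasia, and serum TNFα was measured by ELISA against vehicle controls.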

[3] = Bioavailability at a dose of 10 mg/Kg administered to female hanover-wistar rat per orally; type: ADME, organism-based; conditions: in vivo, po
Summary of the method: (§1)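 Female Wistar/Han rats (180–220 g, n=3 per regime) received a single 10 mg/kg oral suspension in 0.9% NaCl, 0.5% Na-CMC, 0.4% polysorbate 80 and 0.9% benzyl alcohol. Blood was taken at 1, 3, 6, 8 and 24 h by orbital sinus or cardiac puncture. Plasma drug was measured by LC/MS after acetonitrile precipitation; the comparison arm was a 10 mg/kg IV bolus.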

[4] = T 1/2 at a dose of 10 mg/Kg administered to female hanover-wistar rat intravenously; type: ADME, organism-based; conditions: in vivo, iv
Summary of the method: (§2)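 Female Wistar/Han rats weighing 180–220 g, 3 per dose regime, received a single 10 mg/kg IV bolus in 50% cyclodextran/water. Blood was drawn under CO₂:O₂ (60:40) via orbital sinus or cardiac puncture at 1, 3, 6, 8 and 24 h. Plasma was protein-precipitated with acetonitrile, diluted in 50 mM formate buffer and quantified by LC/MS.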

[5] = C max at a dose of 10 mg/Kg administered to female hanover-wistar rat per orally; type: ADME, organism-based; set-up: dose 10 mg/Kg, route oral; conditions: in vivo, po; summary of the method: as §1
[6] = AUC at a dose of 10 mg/Kg administered to female hanover-wistar rat intravenously; type: ADME, organism-based; conditions: plasma, iv; summary of the method: as §2
[7] = T max at a dose of 10 mg/Kg administered to female hanover-wistar rat per orally; type: ADME, organism-based; conditions: in vivo, po; summary of the method: as §1
[8] = tested on: Rattus norvegicus; assay: AUC at a dose of 10 mg/Kg administered to female hanover-wistar rat per orally; type: ADME, organism-based, Plasma; conditions: in vivo, po; summary of the method: as §1
[9] = CL at a dose of 10 mg/Kg administered to female hanover-wistar rat intravenously; type: ADME, organism-based; conditions: in vivo, iv; summary of the method: as §2
[10] = T 1/2 at a dose of 10 mg/Kg administered to female hanover-wistar rat per orally; type: ADME, organism-based; conditions: in vivo, po; summary of the method: as §1
[11] = C max at a dose of 10 mg/Kg administered to female hanover-wistar rat intravenously; type: ADME, organism-based; set-up: dose 10 mg/Kg, route intravenous; conditions: in vivo, iv; summary of the method: as §2
[12] = molecular target: Mitogen-activated protein kinase 14 (Rattus norvegicus) (UniProt P70618); assay: In vivo percent inhibition of LPS stimulated TNF alpha synthesis in rat at a concentration of 10 mg/kg

Chain of Mitogen-activated protein kinase 14 (Q16539 whole entry): as the sequence (P70618 whole entry) above, with V17I, H48L, A263T, E321D, F332L counted along it

IC50 [1] [nM] | inhibition [2] [%] | SMILES | further results
53 | 98 | Fc1ccc(-c2c(-c3ccncc3)[nH]c3nccnc23)cc1 | 
1 | 76 | C[C@@H](O)CNc1cc(-c2[nH]c3cccnc3c2-c2ccc(F)cc2)ccn1 | bioavailability [3]: 30.5%; half-life [4]: 174 min; Cmax [5]: 2800 nM; AUC [6]: 27.5 µM·h; Tmax [7]: 1 h; AUC [8]: 8.4 µM·h; clearance [9]: 16.7 mL/min/kg; half-life [10]: 90 min; Cmax [11]: 8.8 µM
3 |  | CCC(O)CNc1cc(-c2[nH]c3cccnc3c2-c2ccc(F)cc2)ccn1 (stereo not given) | inhibition [12]: 85%
1800 |  | Fc1ccc(-c2c(-c3ccncc3)[nH]c3ccccc23)cc1 | 
172 |  | OCCn1c(-c2ccncc2)c(-c2ccc(F)cc2)c2ncccc21 | 
21 |  | COCCn1c(-c2ccncc2)c(-c2ccc(F)cc2)c2ncccc21 | 
 | 44 | Fc1ccc(-c2c(-c3ccncc3)oc3cccnc23)cc1 | 
3 | 88 | OCCNc1cc(-c2[nH]c3cccnc3c2-c2ccc(F)cc2)ccn1 | 

SMILES | IC50 [1] [nM] | inhibition [2] [%] | further results
Cn1c(-c2ccncc2)c(-c2ccc(F)cc2)c2ncccc21 | 98 | 53 | 
Fc1ccc(-c2c(-c3ccncc3)[nH]c3cccnc23)cc1 | 6.5 | 46 | 
